Converted amounts (≈) assume the structure as drawn.
Experiments:
[1] = tested on: Staphylococcus aureus; test: Antibacterial activity against Staphylococcus aureus ATCC 6538 after 24 hrs by microdilution method; assay type: functional; conditions: ATCC 6538, 24 h
Summary of the method: (§1)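 Broth microdilution in 96-well plates. Bacterial suspensions were adjusted in sterile saline to 1.0 × 10⁵ CFU/ml, prepared daily and kept at 4 °C. Compound was added to LB broth with 1.0 × 10⁴ CFU per well and shaken at 160 rpm for 24 h at […] (so in the source). MIC is the lowest concentration with no visible growth under a binocular microscope. OD655 was also read. Duplicate, repeated three times.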

[2] = tested on: Bacillus cereus; test: Antibacterial activity against clinical isolate of Bacillus cereus after 24 hrs by microdilution method; assay type: functional; summary of the method: as §1
[3] = tested on: Micrococcus flavus; test: Antibacterial activity against Micrococcus flavus ATCC 10240 after 24 hrs by microdilution method; assay type: functional; conditions: ATCC 10240, 24 h; summary of the method: as §1
[4] = tested on: Listeria monocytogenes; test: Antibacterial activity against Listeria monocytogenes NCTC 7973 after 24 hrs by microdilution method; assay type: functional; conditions: NCTC 7973, 24 h; summary of the method: as §1
[5] = tested on: Pseudomonas aeruginosa; test: Antibacterial activity against Pseudomonas aeruginosa ATCC 27853 after 24 hrs by microdilution method; assay type: functional; conditions: ATCC 27853, 24 h; summary of the method: as §1
[6] = tested on: Salmonella typhimurium; test: Antibacterial activity against Salmonella Typhimurium ATCC 13311 after 24 hrs by microdilution method; assay type: functional, Salmonella enterica subsp. enterica serovar Typhimurium; conditions: Salmonella enterica, ATCC 13311, 24 h; summary of the method: as §1
[7] = tested on: Escherichia coli; test: Antibacterial activity against Escherichia coli ATCC 35210 after 24 hrs by microdilution method; assay type: functional; conditions: ATCC 35210, 24 h; summary of the method: as §1
[8] = tested on: Enterococcus faecalis; test: Antibacterial activity against Enterococcus faecalis isolated from human after 24 hrs by microdilution method; assay type: functional; summary of the method: as §1
[9] = tested on: Staphylococcus aureus; test: Antibacterial activity against Staphylococcus aureus ATCC 6538 incubated for 24 hrs followed by serial sub-cultivation for 24 hrs by microdilution method; assay type: functional; conditions: ATCC 6538, 24 h
Summary of the method: (§2)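 MBC: after the 24 h LB broth microdilution (1.0 × 10⁴ CFU per well, 160 rpm), wells were serially sub-cultured into fresh broth plates and incubated a further 24 h. MBC is the lowest concentration with no visible growth, taken as 99.5% killing of the original inoculum. Duplicate, repeated three times.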

[10] = tested on: Bacillus cereus; test: Antibacterial activity against clinical isolate of Bacillus cereus incubated for 24 hrs followed by serial sub-cultivation for 24 hrs by microdilution; assay type: functional; summary of the method: as §2
[11] = tested on: Micrococcus flavus; test: Antibacterial activity against Micrococcus flavus ATCC 10240 incubated for 24 hrs followed by serial sub-cultivation for 24 hrs by microdilution; assay type: functional; conditions: ATCC 10240, 24 h; summary of the method: as §2
[12] = tested on: Listeria monocytogenes; test: Antibacterial activity against Listeria monocytogenes NCTC 7973 incubated for 24 hrs followed by serial sub-cultivation for 24 hrs by microdilution; assay type: functional; conditions: NCTC 7973, 24 h; summary of the method: as §2
[13] = tested on: Pseudomonas aeruginosa; test: Antibacterial activity against Pseudomonas aeruginosa ATCC 27853 incubated for 24 hrs followed by serial sub-cultivation for 24 hrs by microdilution; assay type: functional; conditions: ATCC 27853, 24 h; summary of the method: as §2
[14] = tested on: Salmonella typhimurium; test: Antibacterial activity against Salmonella Typhimurium ATCC 13311 incubated for 24 hrs followed by serial sub-cultivation for 24 hrs by microdilution; assay type: functional, Salmonella enterica subsp. enterica serovar Typhimurium; conditions: Salmonella enterica, ATCC 13311, 24 h; summary of the method: as §2
[15] = tested on: Escherichia coli; test: Antibacterial activity against Escherichia coli ATCC 35210 incubated for 24 hrs followed by serial sub-cultivation for 24 hrs by microdilution; assay type: functional; conditions: ATCC 35210, 24 h; summary of the method: as §2
[16] = tested on: Enterococcus faecalis; test: Antibacterial activity against Enterococcus faecalis isolated from human incubated for 24 hrs followed by serial sub-cultivation for 24 hrs by microdilution; assay type: functional; summary of the method: as §2
[17] = tested on: Aspergillus ochraceus; test: Antifungal activity against Aspergillus ochraceus ATCC 12066 after 72 hrs by serial dilution technique; assay type: functional; conditions: ATCC 12066, 72 h
Summary of the method: (§3)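 Modified microdilution in 96-well plates. Fungi were kept on malt agar at 4 °C. Spores were washed off in sterile 0.85% saline with 0.1% Tween 80. Compounds were dissolved at 1 mg/ml in 5% DMSO with 0.1% Tween 80 and added to malt broth with inoculum. Plates were shaken at 160 rpm for 72 h at 28 °C. Duplicate, repeated three times.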

[18] = tested on: Aspergillus niger; test: Antifungal activity against Aspergillus niger ATCC 6275 after 72 hrs by serial dilution technique; assay type: functional; conditions: ATCC 6275, 72 h; summary of the method: as §3
[19] = tested on: Aspergillus flavus; test: Antifungal activity against Aspergillus flavus ATCC 9643 after 72 hrs by serial dilution technique; assay type: functional; conditions: ATCC 9643, 72 h; summary of the method: as §3
[20] = tested on: Talaromyces funiculosus; test: Antifungal activity against Penicillium funiculosum ATCC 36839 after 72 hrs by serial dilution technique; assay type: functional; conditions: ATCC 36839, 72 h; summary of the method: as §3
[21] = tested on: Penicillium ochrochloron; test: Antifungal activity against Penicillium ochrochloron ATCC 9112 after 72 hrs by serial dilution technique; assay type: functional; conditions: ATCC 9112, 72 h; summary of the method: as §3
[22] = tested on: Trichoderma viride; test: Antifungal activity against Trichoderma viride IAM 5061 after 72 hrs by serial dilution technique; assay type: functional; conditions: IAM 5061, 72 h; summary of the method: as §3
[23] = tested on: Candida albicans; test: Antifungal activity against Candida albicans isolated from human after 72 hrs by serial dilution technique; assay type: functional; summary of the method: as §3
[24] = tested on: Aspergillus ochraceus; test: Antifungal activity against Aspergillus ochraceus ATCC 12066 incubated for 72 hrs followed by serial sub-cultivation for 72 hrs by serial dilution technique; assay type: functional; conditions: ATCC 12066, 72 h
Summary of the method: (§4)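 MFC: material from 72 h malt broth microdilution wells was serially sub-cultured into fresh broth plates and incubated a further 72 h at 28 °C. Fungicidal concentration is taken from growth after sub-culture. Duplicate, repeated three times.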

[25] = tested on: Aspergillus fumigatus; test: Antifungal activity against Aspergillus fumigatus isolated from human incubated for 72 hrs followed by serial sub-cultivation for 72 hrs by serial dilution technique; assay type: functional; summary of the method: as §4
[26] = tested on: Aspergillus niger; test: Antifungal activity against Aspergillus niger ATCC 6275 incubated for 72 hrs followed by serial sub-cultivation for 72 hrs by serial dilution technique; assay type: functional; conditions: ATCC 6275, 72 h; summary of the method: as §4
[27] = tested on: Aspergillus flavus; test: Antifungal activity against Aspergillus flavus ATCC 9643 incubated for 72 hrs followed by serial sub-cultivation for 72 hrs by serial dilution technique; assay type: functional; conditions: ATCC 9643, 72 h; summary of the method: as §4
[28] = tested on: Talaromyces funiculosus; test: Antifungal activity against Penicillium funiculosum ATCC 36839 incubated for 72 hrs followed by serial sub-cultivation for 72 hrs by serial dilution technique; assay type: functional; conditions: ATCC 36839, 72 h; summary of the method: as §4
[29] = tested on: Penicillium ochrochloron; test: Antifungal activity against Penicillium ochrochloron ATCC 9112 incubated for 72 hrs followed by serial sub-cultivation for 72 hrs by serial dilution technique; assay type: functional; conditions: ATCC 9112, 72 h; summary of the method: as §4
[30] = tested on: Trichoderma viride; test: Antifungal activity against Trichoderma viride IAM 5061 incubated for 72 hrs followed by serial sub-cultivation for 72 hrs by serial dilution technique; assay type: functional; conditions: IAM 5061, 72 h; summary of the method: as §4
[31] = tested on: Candida albicans; test: Antifungal activity against Candida albicans isolated from human incubated for 72 hrs followed by serial sub-cultivation for 72 hrs by serial dilution technique; assay type: functional; summary of the method: as §4
[32] = tested on: Pseudomonas aeruginosa; test: Ratio of ampicillin MIC to compound MIC for Pseudomonas aeruginosa ATCC 27853; assay type: functional
[33] = tested on: Aspergillus ochraceus; test: Ratio of bifonazole to compound for Aspergillus ochraceus ATCC 12066; assay type: functional
[34] = tested on: Aspergillus niger; test: Ratio of bifonazole to compound for Aspergillus niger ATCC 6275; assay type: functional
[35] = tested on: Talaromyces funiculosus; test: Ratio of bifonazole to compound for Penicillium funiculosum ATCC 36839; assay type: functional
[36] = tested on: Penicillium ochrochloron; test: Ratio of bifonazole to compound for Penicillium ochrochloron ATCC 9112; assay type: functional
[37] = tested on: Trichoderma viride; test: Ratio of bifonazole to compound for Trichoderma viride IAM 5061; assay type: functional
[38] = tested on: Candida albicans; test: Ratio of bifonazole to compound for Candida albicans isolated from human; assay type: functional
[39] = tested on: Aspergillus ochraceus; test: Ratio of ketoconazole to compound for Aspergillus ochraceus ATCC 12066; assay type: functional
[40] = tested on: Aspergillus fumigatus; test: Ratio of ketoconazole to compound for Aspergillus fumigatus isolated from human; assay type: functional
[41] = tested on: Penicillium ochrochloron; test: Ratio of ketoconazole to compound for Penicillium ochrochloron ATCC 9112; assay type: functional
[42] = tested on: Candida albicans; test: Ratio of ketoconazole to compound for Candida albicans isolated from human; assay type: functional
[43] = tested on: Aspergillus ochraceus; test: Antifungal activity against Aspergillus ochraceus after 72 hrs by serial dilution technique

CCNc1nc(C)c(C(=O)/C=C/c2cccc([N+](=O)[O-])c2)s1
MIC [1]: 94.6 µM (≈ 30 µg/mL)
MIC [2]: 47.3 µM (≈ 15 µg/mL)
MIC [3]: 63.1 µM (≈ 20 µg/mL)
MIC [4]: 94.6 µM (≈ 30 µg/mL)
MIC [5]: 78.9 µM (≈ 25 µg/mL)
MIC [6]: 47.3 µM (≈ 15 µg/mL)
MIC [7]: 63.1 µM (≈ 20 µg/mL)
MIC [8]: 47.3 µM (≈ 15 µg/mL)
MBC [9]: 94.6 µM (≈ 30 µg/mL)
MBC [10]: 63.1 µM (≈ 20 µg/mL)
MBC [11]: 94.6 µM (≈ 30 µg/mL)
MBC [12]: 94.6 µM (≈ 30 µg/mL)
MBC [13]: 78.9 µM (≈ 25 µg/mL)
MBC [14]: 63.1 µM (≈ 20 µg/mL)
MBC [15]: 78.9 µM (≈ 25 µg/mL)
MBC [16]: 63.1 µM (≈ 20 µg/mL)
MIC [17]: 63.1 µM (≈ 20 µg/mL)
MIC [18]: 63.1 µM (≈ 20 µg/mL)
MIC [19]: 63.1 µM (≈ 20 µg/mL)
MIC [20]: 31.5 µM (≈ 10 µg/mL)
MIC [21]: 63.1 µM (≈ 20 µg/mL)
MIC [22]: 47.3 µM (≈ 15 µg/mL)
MIC [23]: 31.5 µM (≈ 10 µg/mL)
MFC [24]: 78.8 µM (≈ 25 µg/mL)
MFC [25]: 78.8 µM (≈ 25 µg/mL)
MFC [26]: 78.8 µM (≈ 25 µg/mL)
MFC [27]: 78.8 µM (≈ 25 µg/mL)
MFC [28]: 63.1 µM (≈ 20 µg/mL)
MFC [29]: 78.8 µM (≈ 25 µg/mL)
MFC [30]: 63.1 µM (≈ 20 µg/mL)
MFC [31]: 63.1 µM (≈ 20 µg/mL)
Ratio [32]: 10
Ratio [33]: 10
Ratio [34]: 10
Ratio [35]: 10
Ratio [36]: 10
Ratio [37]: 10
Ratio [38]: 10
Ratio [39]: 10
Ratio [40]: 10
Ratio [41]: 10
Ratio [42]: 10
MIC [43]: 63.1 µM (≈ 20 µg/mL)

CNc1nc(C)c(C(=O)/C=C/c2cccc(Cl)c2Cl)s1
MIC [1]: 61.2 µM (≈ 20 µg/mL)
MIC [2]: 45.9 µM (≈ 15 µg/mL)
MIC [3]: 30.6 µM (≈ 10 µg/mL)
MIC [4]: 91.7 µM (≈ 30 µg/mL)
MIC [5]: 61.2 µM (≈ 20 µg/mL)
MIC [6]: 61.2 µM (≈ 20 µg/mL)
MIC [7]: 45.9 µM (≈ 15 µg/mL)
MIC [8]: 76.5 µM (≈ 25 µg/mL)
MBC [9]: 91.7 µM (≈ 30 µg/mL)
MBC [10]: 61.2 µM (≈ 20 µg/mL)
MBC [11]: 91.7 µM (≈ 30 µg/mL)
MBC [12]: 91.7 µM (≈ 30 µg/mL)
MBC [13]: 91.7 µM (≈ 30 µg/mL)
MBC [14]: 76.5 µM (≈ 25 µg/mL)
MBC [15]: 61.2 µM (≈ 20 µg/mL)
MBC [16]: 76.5 µM (≈ 25 µg/mL)
MIC [17]: 30.6 µM (≈ 10 µg/mL)
MIC [18]: 30.6 µM (≈ 10 µg/mL)
MIC [19]: 30.6 µM (≈ 10 µg/mL)
MIC [20]: 30.6 µM (≈ 10 µg/mL)
MIC [21]: 30.6 µM (≈ 10 µg/mL)
MIC [22]: 30.6 µM (≈ 10 µg/mL)
MIC [23]: 45.9 µM (≈ 15 µg/mL)
MFC [24]: 61.2 µM (≈ 20 µg/mL)
MFC [25]: 61.2 µM (≈ 20 µg/mL)
MFC [26]: 61.2 µM (≈ 20 µg/mL)
MFC [27]: 76.5 µM (≈ 25 µg/mL)
MFC [28]: 61.2 µM (≈ 20 µg/mL)
MFC [29]: 61.2 µM (≈ 20 µg/mL)
MFC [30]: 61.2 µM (≈ 20 µg/mL)
MFC [31]: 61.2 µM (≈ 20 µg/mL)
Ratio [32]: 10
Ratio [33]: 10
Ratio [34]: 10
Ratio [35]: 10
Ratio [36]: 10
Ratio [37]: 10
Ratio [38]: 10
Ratio [39]: 10
Ratio [40]: 10
Ratio [41]: 10
Ratio [42]: 10
MIC [43]: 30.6 µM (≈ 10 µg/mL)

— ChEMBL document CHEMBL1926569, “Novel (E)-1-(4-methyl-2-(alkylamino)thiazol-5-yl)-3-arylprop-2-en-1-ones as potent antimicrobial agents” (2011)
